# Rows were chosen to be rich in hits. Some 1.8% of all compounds tested hit in one or more screens of this group.
# DNMT1 block: inhibitors of human DNMT1. inhibition (reported as % activation of signal), % at 10 µM. P26358. DNMT1 molecular beacon, Hinp1I cleavage, fluorescence. hit rate 0.83% among 360,000; in the data active means inhibition above about 50%
# LMPTP block: LMPTP (human) inhibition; hit rate 0.22% among 360,000; AID 651560; inhibition, % at 20 µM; P24666; recombinant LMPTP-A, OMFP fluorogenic substrate, fluorescence intensity;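 active means compounds that cut the enzyme signal by at least half of the control window in the single-dose screen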;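 further: plate controls were DMSO wells with enzyme plus substrate for no effect and substrate without enzyme for full effect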
#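 Material: LMPTP-A; amount: 0.625 nM enzyme; doses: single 20 µM dose; times: reaction 50 min, room temperature, dark; technique: fluorescence intensity of OMFP turnover product; benchmarks: no-enzyme and uninhibited controls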
# SUMO1-SIM PPI: SUMO1-SIM interaction modulation; inhibition, % at 20 µM; SUMO1 binding to a labelled peptide, TR-FRET, 1 h; hit rate 0.33% among 360,000; P63165; in the data active means inhibition above about 37%
# Scp-1 inhibitor: inhibitors of human Scp-1 phosphatase; Recombinant Scp1, phosphopeptide, malachite green phosphate absorbance; inhibition, % at 20 µM; hit rate 0.88% among 340,000;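 active means inhibition above about 50% at 20 µM, limit read from the data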;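 further: plate controls were DMSO wells with enzyme for no effect and wells lacking enzyme for full effect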
#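 assay system = SCP-1 phosphatase catalytic domain, residues 76-261 | buffer or medium = 50 mM Tris acetate pH 5.5, 0.005% Tween-20, 10 mM MgCl2 | incubation = enzyme reaction 45 min at room temperature, colour 5 min, stabilisation 30 min | signal = Phosphate-binding colour reagent, absorbance read at 630 nm | measure = % inhibition at 20 µM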
# STEP inh: STEP (human) phosphatase inhibition. P54829. AID 588621. inhibition, % at 20 µM. hit rate 0.25% among 360,000. recombinant STEP, OMFP fluorogenic substrate, fluorescence;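 active means inhibition at 20 µM, scaled per plate between control wells, above about 37%, limit read from the data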;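 further: 0% = DMSO with enzyme and substrate and 100% = substrate only without enzyme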
# Target sequence (P54829 whole entry, looked up): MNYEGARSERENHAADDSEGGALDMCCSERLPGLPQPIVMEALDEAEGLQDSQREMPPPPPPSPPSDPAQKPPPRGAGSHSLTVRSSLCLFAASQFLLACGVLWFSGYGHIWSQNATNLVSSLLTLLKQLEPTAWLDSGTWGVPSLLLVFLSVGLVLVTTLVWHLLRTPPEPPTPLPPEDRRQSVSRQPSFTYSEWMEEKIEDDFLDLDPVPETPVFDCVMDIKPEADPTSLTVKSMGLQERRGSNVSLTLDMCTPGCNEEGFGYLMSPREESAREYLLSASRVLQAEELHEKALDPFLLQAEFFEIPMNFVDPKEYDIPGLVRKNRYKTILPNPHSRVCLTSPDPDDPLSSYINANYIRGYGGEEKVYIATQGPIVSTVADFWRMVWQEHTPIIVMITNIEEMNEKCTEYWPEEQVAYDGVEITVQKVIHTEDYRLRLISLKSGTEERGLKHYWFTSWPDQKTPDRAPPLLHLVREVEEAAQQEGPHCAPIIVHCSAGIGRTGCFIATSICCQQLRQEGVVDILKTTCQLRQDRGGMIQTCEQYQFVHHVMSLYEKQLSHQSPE
#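 Material: STEP (striatal-enriched tyrosine phosphatase) enzyme, cell-free; Compound dosing: 20 µM single dose in 1% DMSO; Technique: fluorescence read at 480 nm ex / 540 nm em; Times: reaction 20 min, ambient temperature; Medium: 50 mM Bis-Tris pH 6.0 with 2.5 mM DTT and 0.005% Tween 20; Also added: OMFP at 25 µM.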
# DNMT1 interf DR: counter-screen for DNMT1 inhibitors: spectral interference, dose response. shares compounds with DNMT1 block. molecular beacon fluorescence. IC50, µM. 200 tested, under 10 active
# DNMT1 confirm: confirmation of human DNMT1 inhibitors. DNMT1 molecular beacon HinP1I cleavage, fluorescence. shares compounds with DNMT1 block. inhibition, % at 10 µM. hit rate 8% among 2,300. AID 602385;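 active means average inhibition of at least 30% in the single-concentration confirmation test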
# DNMT1 interf: shows spectral interference in the DNMT1 beacon assay; shares compounds with DNMT1 block; DNMT1 molecular beacon spectral interference counterscreen, fluorescence 485/520; activation (fluorescence interference), % at 10 µM; hit rate 1% among 2,300; AID 602387;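 active means activation of at least 30% at 10 µM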;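 further: DNMT1 catalytic domain with a HinP1I cleavage step and a FAM/dabcyl DNA beacon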
# STEP inh conf: STEP (human) phosphatase inhibition, single concentration confirmation | shares compounds with STEP inh | recombinant STEP, OMFP fluorogenic substrate, fluorescence | inhibition, % at 20 µM | hit rate 32% among 520 | AID 623866;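 further: 0% = enzyme with substrate plus DMSO and 100% = substrate without enzyme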
# * hit, by the source's call; x = not tested or not shown. Unless noted, how the calls were made is not given here.
SMILES,DNMT1 block,LMPTP block,SUMO1-SIM PPI,Scp-1 inhibitor,STEP inh,DNMT1 confirm,DNMT1 interf,others
Cc1ccc(/C=C2\C(=O)NC(=S)N(c3cccc(F)c3)C2=O)o1,72*,3,28,38,4,23,2,
CN(C)c1ccc2c(c1)N=C(c1ccco1)OP2(=S)N1CCOCC1 (centres undefined),-7,5,1,8,36*,x,x,STEP inh conf=12
COC(=O)C1=C(c2cccc(NC(C)=O)c2)C[C@@H]2CC[C@H]1N2C,-3,1,-1,-6,0,x,x,
Cc1cc(N2CCNCC2)nc2ccccc12,0,-5,1,-10,-1,x,x,
O=C(O)CCn1cc(C=C2C(=O)NC(=S)NC2=O)c(-c2ccccc2)n1,3,-3,7,21,5,x,x,
CCc1ccc(N2C(=O)NC(=O)/C(=C/c3cccn3CCOc3ccc(C)cc3)C2=O)cc1,18,0,13,-10,1,x,x,
CCN1C(=O)/C(=C/c2ccc3c(c2)CCN3CCCCl)C(=O)NC1=S,102*,13,15,2,9,14,6,
Cc1cc(/C=C2\C(=O)NC(=O)N(Cc3ccco3)C2=O)c(C)n1-c1ccc(O)cc1,73*,7,14,21,-2,6,2,
COc1ccc(N2C(=O)/C(=C/c3ccc(C)o3)C(=O)NC2=S)cc1,87*,0,18,42,4,11,-1,
CCOC(=O)[C@]12Cc3cc(OC)ccc3[C@H]1N(Cc1ccccc1)C(=O)c1ccccc12,5,2,4,-11,2,x,x,
COC(=O)C1=C(c2cc3ccccc3s2)C[C@@H]2CC[C@H]1N2C(=O)N1CCCCC1,2,1,-3,-4,1,x,x,
COC(=O)C1=C(c2ccc(C(C)=O)cc2)C[C@@H]2CC[C@H]1N2C(=O)NC1CC1,-3,1,3,8,-1,x,x,
O=C(CCc1nc(-c2ccccc2F)no1)N1CCC2(CC1)OCCO2,58*,-1,-2,-9,-1,0,0,
Cc1cc(/C=C2\C(=O)NC(=O)N(c3ccc(Cl)cc3)C2=O)c(C)n1-c1sc2c(c1C#N)CCCC2,79*,2,49*,-2,5,32*,-4,DNMT1 interf DR=>99
C=CCn1c(O)c(/C=N/N2CCCCC2c2cccnc2)c(=O)[nH]c1=S (centres undefined),-3,-2,-2,-6,42*,x,x,STEP inh conf=-1
CCc1ccc(N2C(=O)NC(=O)/C(=C\c3cc(C)n(-c4cc(C(=O)O)cc(C(=O)O)c4)c3C)C2=O)cc1,73*,-1,18,36,13,4,3,
Clc1ccc(-c2nc3ccc(Cl)cn3c2CN2CCOCC2)cc1,73*,0,15,-3,0,2,5,
O=[N+]([O-])c1cccc(O)c1,0,-2,-14,-3,-2,x,x,
BrCC(Br)C1CCC(Br)C(Br)C1 (centres undefined),2,-1,7,-6,0,x,x,
Cc1cc(/C=C2\C(=O)NC(=O)N(Cc3ccco3)C2=O)c(C)n1-c1ccc(C(=O)O)cc1,86*,10,9,61*,8,8,-1,
COC(=O)C1=C(c2ccc(S(C)(=O)=O)cc2)C[C@@H]2CC[C@H]1N2C(=O)N1CCOCC1,67*,-1,4,-7,0,1,0,
COc1ccc(CCN)cc1O,-5,-3,-3,-14,-4,x,x,
CN1CCC(OC(=O)Cc2ccccc2)CC1,0,-1,-3,-7,-2,x,x,

# Screens: PubChem BioAssay, Sanford-Burnham Center for Chemical Genomics
